Measurements: ChEMBL document CHEMBL3243960
Calls of active or inactive are those of the source. No cut-off for these calls is given here.

Experiments:
[1] = target: T1, Asparagine synthetase [glutamine-hydrolyzing] (Rattus norvegicus) (UniProt P49088); test: Inhibition of asparagine synthetase isolated from rat bearing Novikoff hepatoma cells using [14C]-L-aspartic acid as substrate at 2 mM incubated 15 mins prior to substrate addition measured after 30 mins
T1 sequence (whole entry): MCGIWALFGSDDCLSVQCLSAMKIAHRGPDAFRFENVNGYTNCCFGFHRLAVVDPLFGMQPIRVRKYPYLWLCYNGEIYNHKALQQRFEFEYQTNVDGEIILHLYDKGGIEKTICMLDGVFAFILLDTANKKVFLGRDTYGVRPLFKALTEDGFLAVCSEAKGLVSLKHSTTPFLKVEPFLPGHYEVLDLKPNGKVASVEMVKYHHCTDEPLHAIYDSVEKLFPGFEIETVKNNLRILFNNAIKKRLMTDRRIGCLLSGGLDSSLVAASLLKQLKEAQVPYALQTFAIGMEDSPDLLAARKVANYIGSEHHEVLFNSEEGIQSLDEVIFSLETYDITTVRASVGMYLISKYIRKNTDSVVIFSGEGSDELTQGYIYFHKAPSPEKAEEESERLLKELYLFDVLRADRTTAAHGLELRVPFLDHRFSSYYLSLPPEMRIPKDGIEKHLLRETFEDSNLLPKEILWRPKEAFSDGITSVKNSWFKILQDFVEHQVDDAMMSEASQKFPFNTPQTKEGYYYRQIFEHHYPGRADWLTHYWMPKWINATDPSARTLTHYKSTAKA
Outline: (§1)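 ASase partially purified from excised rat Novikoff hepatoma (specific activity 0.51 μmol asparagine/mg protein/30 min). Enzyme and inhibitor were preincubated with 100 μmol Tris at pH 8.0 for 15 min at 37 °C. L-glutamine (20.0 μmol), L-aspartic acid (2.0 μmol) and L-aspartic acid-¹⁴C (2×10⁶ dpm) were then added and incubated 30 min at 37 °C. Isolated L-asparagine-¹⁴C was counted by scintillation. Percent inhibition came from duplicates on three separate days with fresh inhibitor solutions.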

[2] = target: T2, Asparagine synthetase [glutamine-hydrolyzing] (Mus musculus) (UniProt Q61024); test: Inhibition of asparagine synthetase in mouse L5178Y/AR cells at 1 mM; assay type: cell-based
T2 sequence (whole entry): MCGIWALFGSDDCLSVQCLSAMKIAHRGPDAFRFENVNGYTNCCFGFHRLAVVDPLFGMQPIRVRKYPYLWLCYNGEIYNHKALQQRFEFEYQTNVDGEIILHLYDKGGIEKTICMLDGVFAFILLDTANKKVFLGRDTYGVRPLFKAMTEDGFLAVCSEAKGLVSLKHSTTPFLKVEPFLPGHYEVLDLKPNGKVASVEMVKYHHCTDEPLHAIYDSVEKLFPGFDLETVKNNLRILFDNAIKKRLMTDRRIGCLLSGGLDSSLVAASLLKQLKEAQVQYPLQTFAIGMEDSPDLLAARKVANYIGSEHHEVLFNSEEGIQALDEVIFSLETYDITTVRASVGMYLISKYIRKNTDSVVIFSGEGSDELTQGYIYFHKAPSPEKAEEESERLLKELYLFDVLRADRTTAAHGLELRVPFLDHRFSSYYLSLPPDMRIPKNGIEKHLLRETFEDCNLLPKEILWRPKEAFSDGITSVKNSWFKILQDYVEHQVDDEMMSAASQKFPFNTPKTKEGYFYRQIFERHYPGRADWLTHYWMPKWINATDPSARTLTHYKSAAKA

[3] = tested on: P388; test: Antitumor activity against mouse P388 cells […] in mouse assessed as increase in life span; assay type: functional
Outline: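 In vivo screen run by the National Cancer Institute Drug Research and Development Program in CDF₁ mice bearing P-388 lymphocytic leukemia, an asparaginase-resistant line. The read-out was increase in life span.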

[4] = target: T2, Asparagine synthetase [glutamine-hydrolyzing] (Mus musculus); test: Inhibition of asparagine synthetase in mouse L5178Y/AR cells at 10 mM; assay type: cell-based
[5] = target: T1, Asparagine synthetase [glutamine-hydrolyzing] (Rattus norvegicus); test: Competitive inhibition of rat asparagine synthetase using L-aspartic acid as substrate incubated 15 mins prior to substrate addition measured after 30 mins by double reciprocal plot analysis
Outline: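 Partially purified rat Novikoff hepatoma ASase was preincubated with inhibitor in Tris at pH 8.0 for 15 min at 37 °C. L-glutamine was then added with L-aspartic acid varied at 0.25, 0.50, 1.0 and 2.0 mM final, plus ¹⁴C-aspartate (2×10⁶ dpm/tube, 206 mCi/mmol), and incubated 30 min at 37 °C. L-asparagine-¹⁴C was measured. Double-reciprocal plots were fitted by least-squares regression.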

[6] = target: T1, Asparagine synthetase [glutamine-hydrolyzing] (Rattus norvegicus); test: Inhibition of asparagine synthetase isolated from rat bearing Novikoff hepatoma cells using [14C]-L-aspartic acid as substrate at 1 mM incubated 15 mins prior to substrate addition measured after 30 mins; outline: as §1
[7] = target: T3, Asparagine synthetase [glutamine-hydrolyzing] (Homo sapiens) (UniProt P08243); test: Inhibition of asparagine synthetase in human KB cells at 1 mM; assay type: cell-based
T3 sequence (whole entry): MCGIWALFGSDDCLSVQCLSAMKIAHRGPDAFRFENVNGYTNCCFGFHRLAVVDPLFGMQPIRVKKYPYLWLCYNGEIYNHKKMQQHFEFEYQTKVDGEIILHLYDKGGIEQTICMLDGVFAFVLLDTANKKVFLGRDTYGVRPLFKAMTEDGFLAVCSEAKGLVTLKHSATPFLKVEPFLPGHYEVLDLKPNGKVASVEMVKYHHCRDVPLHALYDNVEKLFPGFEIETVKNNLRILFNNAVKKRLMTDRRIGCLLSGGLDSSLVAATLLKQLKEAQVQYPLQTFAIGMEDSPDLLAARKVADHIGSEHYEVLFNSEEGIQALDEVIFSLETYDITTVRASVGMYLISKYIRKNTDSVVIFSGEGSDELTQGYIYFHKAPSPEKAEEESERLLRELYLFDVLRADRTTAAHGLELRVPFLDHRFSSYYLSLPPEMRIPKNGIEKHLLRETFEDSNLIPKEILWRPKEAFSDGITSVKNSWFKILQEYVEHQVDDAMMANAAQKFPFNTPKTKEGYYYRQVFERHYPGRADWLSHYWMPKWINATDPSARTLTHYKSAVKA

Structure (SMILES)	inhibition [1] [%]	inhibition [4]	further results
N[C@@H](CS(=O)(=O)NCCCl)C(=O)O	0	–	inhibition [2]: inactive
CCOC(=O)/C=C/C(=O)NNS(=O)(=O)C[C@H](N)C(=O)O	37.3	inactive	Activity [3]: inactive
N[C@@H](CC(=O)NO)C(=O)O	15.8	–	inhibition [5]: inactive
N[C@@H](CS(=O)(=O)NO)C(=O)O	96.5	81%	Activity [3]: inactive; inhibition [6]: 77.6%; inhibition [5]: Active; inhibition [2]: 23%
N[C@@H](CS(=O)(=O)NNC(=O)c1ccc(S(=O)(=O)F)cc1)C(=O)O	43.1	inactive	–
N[C@@H](CS(=O)(=O)NCc1ccc(S(=O)(=O)F)cc1)C(=O)O	29.5	inactive	–
N[C@@H](CS(N)(=O)=O)C(=O)O	25.8	–	–
NC(CC(=O)NO)C(=O)O (racemic)	–	–	inhibition [7]: 36%
